In ChEMBL document CHEMBL1122694, “Steroidogenesis inhibitors. 1. Adrenal inhibitory and interceptive activity of trilostane and related compounds” (1984) one finds MED10, MED90 and minimal effective dose data, which are given here for 16 compounds.

The test system of experiment [1] is Rattus norvegicus. In words: Minimum effective dose for 100% interruption of pregnancy in rat when compound was administered perorally; IN-Inactive. The experiment is classed as functional, organism-based. Summed up: (§1)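 Pregnant rats given a single oral dose on day 10 of pregnancy, seven rats per group. MED, in mg/kg po, is the minimum dose giving 100% interruption of pregnancy.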

For experiment [2], the system named is Rattus norvegicus. As to the kind of experiment: Minimum effective dose for 100% interruption of pregnancy in rat when compound was administered perorally. In kind it is functional. Summed up: as §1
The test system of experiment [3] is Monkey. In words: Effective dose for interruption of pregnancy in greater than 90% of the monkeys. In kind it is functional, Cercopithecidae. Summed up:
(§2)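 Pregnant monkeys dosed once daily on days 50–54 of pregnancy; group size two to six or more monkeys. Effective dose, in mg per monkey per day, is the dose interrupting pregnancy in more than 90% of monkeys.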

The test system of experiment [4] is Rattus norvegicus. As to the kind of experiment: Effect of compound on plasma level of progesterone in ACTH treated pseudopregnant rats when administered orally. The experiment is classed as functional. The conditions noted are these: po, read-out: MED. Summed up:
(§3)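 Pseudopregnant rats stimulated with ACTH; single oral dose, groups of seven rats. Plasma progesterone and corticosterone measured; MED in mg/kg po is the single dose giving a significant (p < 0.01) fall versus stimulated control levels.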

For experiment [5], the system named is Monkey. In words: Effect of compound on plasma level of cortisol in ACTH treated rhesus monkey when administered orally. In kind it is functional. The conditions noted are these: Cercopithecidae, in Macaca mulatta, po, read-out: MED.
Experiment [6] deals with Rattus norvegicus. As to the kind of experiment: Effect of compound on plasma level of corticosterone in ACTH treated pseudopregnant rats when administered orally. In kind it is functional. The conditions noted are these: po, read-out: MED. Summed up: as §3
Experiment [7] deals with Monkey. As to the kind of experiment: Effective dose for interruption of pregnancy in greater than 90% of the monkeys; IN-Inactive. In kind it is functional, organism-based. The conditions noted are these: Cercopithecidae. Summed up: as §2

SMILES strings stand for the structures. Active and inactive are the calls of the source. The rule behind the calls is not given here. A value given as a limit tells only on which side of the number the result lay.

In the case of `CC12CC[C@H]3[C@@H](CCC4CC(=O)[C@H](C#N)CC43C)[C@@H]1CCC2O` (stereo partly specified), the MED10 result in experiment [1] was “inactive”.
For `CC12CCC3C(CC[C@@]45OC4c4oncc4CC35C)C1CC[C@]2(C)O` (stereo partly specified), the MED10 in experiment [2] is >500 mg/kg.
Regarding `CC12O[C@]13CC[C@@H]1[C@H](CCC4(C)[C@H]1CC[C@]4(C)O)C3(C)C[C@@H](C#N)C2=O` (stereo partly specified), the MED90 in experiment [3] is on record as 250 mg monkey-1 day-1. For the same compound, the minimal effective dose in experiment [4] was determined as 20 mg/kg; in experiment [5], 250 mg/kg; in experiment [6], 20 mg/kg. In experiment [2], the MED10 was found to be 50 mg/kg.
As for `CC12CC[C@H]3[C@@H](CC[C@]45OC4C(=O)[C@@H](C#N)CC35C)[C@@H]1CCC2O` (stereo partly specified), the MED10 result in experiment [1] is “inactive”.
In experiment [3], `CC12CC[C@H]3[C@@H](CC[C@@]45OC4C(=O)[C@H](C#N)CC35C)[C@@H]1CCC2O` (stereo partly specified) registered an MED90 of 1000 mg monkey-1 day-1. For the same compound, the minimal effective dose was determined as 500 mg/kg in experiment [4], 10 mg/kg in experiment [5] and 50 mg/kg in experiment [6]. For the same compound, the MED10 in experiment [2] worked out at 500 mg/kg.
`CC1(C)C(=O)[C@H](C#N)CC2(C)C1=CCC1C2CCC2(C)C1CC[C@]2(C)O` (stereo partly specified): the MED90 result in experiment [7] is “inactive”. The compound further gave an MED10 in experiment [2] of 6 mg/kg.
As to `CC12O[C@]13CCC1C(CCC4(C)C1CC[C@]4(C)O)C3(C)Cc1cnoc12` (stereo partly specified), the MED90 result in experiment [7] was “inactive”. In experiment [2], the MED10 worked out at 192 mg/kg.
Compound `CC12CC[C@H]3[C@@H](CC[C@@]45OC4C(=O)[C@H](C#N)CC35C)[C@@H]1CC[C@]2(C)O` (stereo partly specified) displayed an MED90 in experiment [3] of 250 mg monkey-1 day-1. Further, the results for the minimal effective dose in experiment [4], in experiment [5] and in experiment [6] were 500 mg/kg, 10 mg/kg and 50 mg/kg, respectively. For the same compound, in experiment [2], the MED10 amounted to 500 mg/kg.
Turning to `CC1(C)C2=CCC3C(CCC4(C)C3CC[C@]4(C)O)C2(C)Cc2cnoc21` (stereo partly specified), the MED90 in experiment [3] is listed as >1000 mg monkey-1 day-1. This compound gave an MED10 in experiment [2] of 25 mg/kg.
For the compound `CC12CC[C@H]3[C@@H](CC[C@@]45OC4(C)C(=O)[C@H](C#N)CC35C)[C@@H]1CCC2O` (stereo partly specified), the MED90 in experiment [3] is listed as >500 mg monkey-1 day-1. The minimal effective dose in experiment [4] turned out to be 5 mg/kg; in experiment [5], 250 mg/kg; in experiment [6], 50 mg/kg. In experiment [2], this compound displayed an MED10 of 125 mg/kg.
Compound `CC1C[C@H]2[C@@H]3CCC(O)C3(C)CC[C@@H]2C2(C)C[C@@H](C#N)C(=O)C3O[C@]132` (stereo partly specified) returned an MED90 in experiment [3] of 500 mg monkey-1 day-1. In experiment [2], this compound returned an MED10 of 12 mg/kg.
On to `CC12CC[C@H]3[C@@H](CC[C@@]45OC4C(=O)CCC35C)[C@@H]1CCC2O` (stereo partly specified), for which the MED10 result in experiment [1] is “inactive”.
In the case of `CC12CCC3C(CC[C@@]45OC4(C)c4oncc4CC35C)C1CCC2O` (stereo partly specified), the MED10 in experiment [2] was >500 mg/kg.
Consider `CC12C[C@@H](C#N)C(=O)C=C1CCC1C2CCC2(C)C(O)CCC12` (stereo partly specified), for which, in experiment [2], the MED10 amounted to 1000 mg/kg.
On the same count and under the same terms, the figure for `CC12CCC3C(CC[C@@]45OC4c4oncc4CC35C)C1CCC2O` (stereo partly specified) is >500 mg/kg; for `CC1CC2C3CCC(O)C3(C)CCC2C2(C)Cc3cnoc3C3O[C@]132` (stereo partly specified) it is >500 mg/kg.
